Sampled rows, rich in hits. Any-hit rate of the full collection: about 6.4%.
EphB4 ephrin blk – blocks human EphB4 binding to ephrin-B2 | 0.15% of 97,000 active | EphB4 LBD / TNYL-RAW-Alexa532 peptide, fluorescence polarization | P54760 | inhibition, % at 7 µM;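 active = inhibition above the screen-wide mean inhibition plus 3 SD, cut at about 15% in these data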
Target sequence (P54760 whole entry, looked up, the tested form may be a part): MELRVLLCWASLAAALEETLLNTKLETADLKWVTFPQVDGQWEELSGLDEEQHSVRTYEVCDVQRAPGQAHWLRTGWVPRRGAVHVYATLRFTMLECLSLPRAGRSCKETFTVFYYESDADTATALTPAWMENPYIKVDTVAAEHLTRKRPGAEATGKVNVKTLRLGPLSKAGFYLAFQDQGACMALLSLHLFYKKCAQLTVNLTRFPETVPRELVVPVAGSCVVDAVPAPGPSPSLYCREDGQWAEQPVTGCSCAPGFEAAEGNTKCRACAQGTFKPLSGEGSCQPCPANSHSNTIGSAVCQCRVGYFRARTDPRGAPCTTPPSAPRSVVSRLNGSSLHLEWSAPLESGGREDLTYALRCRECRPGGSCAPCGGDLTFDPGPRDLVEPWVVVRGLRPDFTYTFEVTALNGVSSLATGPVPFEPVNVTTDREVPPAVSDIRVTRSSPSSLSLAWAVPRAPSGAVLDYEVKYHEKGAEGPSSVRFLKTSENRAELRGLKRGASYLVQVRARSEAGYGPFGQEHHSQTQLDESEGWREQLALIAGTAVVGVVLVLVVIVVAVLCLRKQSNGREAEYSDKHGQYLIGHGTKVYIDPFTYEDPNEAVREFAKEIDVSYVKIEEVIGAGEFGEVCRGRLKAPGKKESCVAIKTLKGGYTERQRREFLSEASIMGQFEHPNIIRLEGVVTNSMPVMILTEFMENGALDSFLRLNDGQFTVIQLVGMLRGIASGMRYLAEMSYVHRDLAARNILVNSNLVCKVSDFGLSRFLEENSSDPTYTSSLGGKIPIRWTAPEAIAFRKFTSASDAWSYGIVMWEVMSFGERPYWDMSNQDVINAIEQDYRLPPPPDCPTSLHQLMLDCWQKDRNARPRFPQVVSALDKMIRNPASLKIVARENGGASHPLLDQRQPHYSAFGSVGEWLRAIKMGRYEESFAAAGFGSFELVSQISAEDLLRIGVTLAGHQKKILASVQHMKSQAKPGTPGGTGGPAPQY
Rev-RRE block – inhibitors of HIV-1 Rev-RRE RNA interaction; P05866; Rev peptide-RRE RNA binding, FRET; inhibition, % at 8 µM; 0.79% of 97,000 active;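 active = inhibition above the screen-wide mean plus 3 SD, cut at about 35% in these data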
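Test system: Cy5-tagged RRE RNA duplex with fluorescein-tagged Rev peptide | Read-out: % inhibition of FRET ratio versus controls | Probe or stimulus: Labelled Rev peptide | Incubation: 5 min RNA-compound premix plus 15 min binding step, 25 °C | Technique: FRET fluorescence readout | Benchmarks: DMSO low control, neomycin B high control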
PostGolgi ctrl – inhibits growth of the yeast control strain. efflux-deficient yeast background strain, growth absorbance A615, 16 h. inhibition, % at 10 µM. 5% of 98,000 active
PLK1 kinase inh – inhibitors of human PLK1 kinase; P53350; AID 619; inhibition, % at 10 µM; recombinant PLK1 kinase, TR-FRET peptide phosphorylation; 0.53% of 97,000 active;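 active = inhibition of 50% or more in the single-concentration screen; inactive = inhibition below 50%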
PostGolgi yeast – growth inhibition of a yeast mutant, post-Golgi transport screen; inhibition, % at 10 µM; post-Golgi transport phenotypic cell assay; 0.9% of 98,000 active;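 note: yeast cells grown in 1536-well plates; yeast grown about 18 h at 30C before absorbance read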
PLK1 PBD inh – inhibitors of human Plk1 polo box domain binding | P53350 | Plk1 PBD phosphopeptide binding, fluorescence polarization | inhibition, %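 (tested at about 20 µM)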 | 0.13% of 97,000 active | AID 693; in the data active = inhibition above about 34%, passing the limit was not always enough
Each line names hits and unclear results; the compound was inactive in the other large screens; [ ] = dose if it differs, or a comment. Cut-off read from the data, not from the text of the source, unless noted: active = inhibition above about 30%; inactive = the rest.

C=CCn1c(N)c(C(=O)NCC2CCCO2)c2nc3ccccc3nc21 (centres undefined)	PostGolgi yeast 33
Cn1c(CC(=O)Nc2ccccc2)nnc1SCCOc1ccccc1	none
CC(C)(C)c1ccc(OCc2nc(-c3ccccn3)no2)c(Br)c1	PostGolgi ctrl 31.9
Cc1nc(SCC(=O)c2c[nH]c3ccccc23)n[nH]1	PostGolgi ctrl 32.4
CCSc1nc2cc(OC)c(OC)cc2c(=O)n1CC	none
Cc1ccc(CNC(=O)C2CCC(=O)N2C2CCCCC2)cc1 (centres undefined)	none
CCOC(=O)c1nn(-c2ccc3c(c2)OCO3)cc1O	none
CCN(CC)S(=O)(=O)c1cc(NC(=O)C(=O)c2c(-c3ccccc3)cc3ccccn23)ccc1C	none
O=S1(=O)N=C2CCCCCN2C(c2ccncc2)N1 (centres undefined)	none
CCC(C)N(C(=O)Cn1nnc2ccccc21)C(C(=O)Nc1ccc(F)cc1)c1cccc(OC)c1 (centres undefined)	none
CC(C)(C)NC(=O)CSc1nc(O)cc(=O)n1-c1ccccc1F	Rev-RRE block 53
NC(N)=N/N=C/c1ccc(OCc2ccccc2Cl)cc1	PostGolgi ctrl 36
CC1=C(C(=O)OC2CCCCCCC2)C(c2cc3c(cc2Br)OCO3)CC(=O)N1 (centres undefined)	PostGolgi ctrl 43
COc1ccc(Cl)cc1NC(=O)NC1CCCCC1	none
O=C(c1cn(-c2ccccc2)nc1-c1cccs1)N1CCN(c2ccc(F)cc2)CC1	PostGolgi ctrl 48.1
Cc1[nH]c2ccccc2c1C(O)CN1CCN(c2cccc(C(F)(F)F)c2)CC1 (centres undefined)	none
NC(N)=N/N=C/c1ccccc1	none
O=C(NCC1CCCO1)C1CC(=O)N(C2CCCC2)C1 (centres undefined)	none
O=C(Nc1ccccc1OC(F)F)c1ccc(Br)o1	none
CCCNC(=O)c1cnc(Sc2ncc(C(F)(F)F)cc2Cl)n1C	none
Cc1ccc2c(c1)c(-c1ccccc1)nc1nncn12	none (no result: EphB4 ephrin blk, Rev-RRE block, PLK1 kinase inh, PLK1 PBD inh)
O=C(Cc1ccccc1)Nc1c2c(nn1-c1cccc(Cl)c1)CS(=O)(=O)C2	PLK1 kinase inh 65.6
O=C1c2ccccc2C(=O)N1CCc1csc(-c2cccc(F)c2)n1	PostGolgi ctrl 42.3
COc1ccc(CN(Cc2cccnc2)C(=S)NCCc2ccccc2)cc1OC	none
NNC(=O)CN1C(c2ccc(Cl)cc2)=Nc2ccc(Br)cc2C1c1ccccc1 (centres undefined)	none
CC/C(=C\C(=O)c1ccncc1)Nc1ccc(Br)cc1	PostGolgi ctrl 37.5, PostGolgi yeast 34.4
Cc1ccc(C)c(C(C)NC(=O)C2C3CCC(O3)C2C(=O)O)c1 (centres undefined)	none
CN(CC(=O)Nc1ccc(C#N)cc1)Cc1ccc(Cl)cc1	none (no result: EphB4 ephrin blk, Rev-RRE block, PLK1 kinase inh, PLK1 PBD inh)
O=C(COC(=O)c1ccccc1Nc1ccccc1)NCc1ccco1	PostGolgi ctrl 31.6
COc1ccc(CC(=O)Nc2c3c(nn2-c2cccc(Cl)c2)CS(=O)(=O)C3)cc1	PostGolgi ctrl 34.2
COC(=O)C1=C(C)N=C2SC(C)C(=O)N2C1c1ccc(C(=O)OC)cc1 (centres undefined)	PostGolgi ctrl 36
CC12COC3(C(=O)Nc4cccnc4)CC1CCC32C (centres undefined)	Rev-RRE block 43.6
Cc1nn(-c2nc3ccccc3[nH]2)c(N)c1-c1ccc(Cl)cc1	PostGolgi ctrl 72.0
CCCC(=O)NC(C)c1nc2ccccc2[nH]1 (centres undefined)	none
Cc1cccc(NC(=O)CSc2nnc([C@@H](N)Cc3ccccc3)o2)c1C	none
Cc1ccc(C)c(S(=O)(=O)NC(C)C(=O)Nc2ccc(-c3nc4ccccc4s3)cc2)c1 (centres undefined)	PostGolgi ctrl 32.9
O=C(COc1ccccc1)Nc1ccc(-c2nnc(-c3ccco3)o2)cc1	none
COc1cc(CNCCc2ccccc2)ccc1OCc1ccc(Cl)nc1	PostGolgi ctrl 39.0
O=C1c2ccccc2C(=O)N1Cc1nc2ccccc2c(=O)n1CCN1CCOCC1	none (no result: PostGolgi ctrl, PostGolgi yeast)
CNc1cc(CSC)nc(SCc2ccc(Cl)c(Cl)c2)n1	PostGolgi ctrl 35.0
O=C(c1ccccc1)N1CCN(C(=O)c2cc3ccccc3o2)CC1	PostGolgi ctrl 30.7
O=C(NCc1ccccn1)c1cc(S(=O)(=O)N2CCN(c3ccccc3)CC2)ccc1Cl	none
Cc1ccc(C(=O)c2c(NC(=O)c3cccnc3)sc3c2CCCC3)cc1	PostGolgi ctrl 32.5
N#CC1=C(N)NC(SCC(=O)O)=C(C#N)C12CCCC2	none
O=C(Nc1ccccc1Sc1ccccc1)C1CCCO1 (centres undefined)	PostGolgi ctrl 38.2
CCn1c(SCC(=O)Nc2nnc(C)s2)nc2c(c1=O)SC(C)C2 (centres undefined)	PostGolgi ctrl 38.7 (no result: EphB4 ephrin blk, Rev-RRE block, PLK1 kinase inh, PLK1 PBD inh)
CCOC(=O)NC1(C(F)(F)F)C(=O)N(Cc2ccccn2)C2=C1C(=O)CC(C)(C)C2 (centres undefined)	none
CNc1nnc(-c2cc3cc(Cl)ccc3oc2=O)s1	Rev-RRE block 79.4
CCOC(=O)c1cccc(NC(=O)CSc2nnc(C3CCCCC3)n2CC)c1	none
NC(=O)C1CCN(C(=O)c2ccc(NC3=NC4CS(=O)(=O)CC4S3)cc2)CC1 (centres undefined)	none
N#Cc1nc(-c2ccccc2Cl)oc1NCc1ccco1	PostGolgi ctrl 31
CN(Cc1ccccc1)C(NC(=O)c1ccccc1)C(Cl)(Cl)Cl (centres undefined)	PostGolgi ctrl 34.8
Cc1nc(NS(=O)(=O)c2ccc(Br)cc2)c2c3c(sc2n1)CCC3	PostGolgi ctrl 33.1
CCOc1ccc(N2CC(C(=O)OCC(=O)NCc3ccccc3)CC2=O)cc1 (centres undefined)	none
O=C1CC(c2ccc(F)cc2)CC(O)=C1C=NCCN1CCN(C(=O)Nc2ccccc2)CC1 (centres undefined)	none
CC1CCCC(NC(=O)c2ccc3c(=O)n(CC4CCCO4)c(=O)[nH]c3c2)C1C (centres undefined)	none
O=C(c1ccccc1Oc1ccccc1)N1CCN(c2ccccc2F)CC1	PostGolgi ctrl 32.7
COc1cccc(C2CC(c3ccccc3)n3ncnc3N2)c1 (centres undefined)	none
Clc1ccc(-c2nnc3sc(Cc4cccs4)nn23)c(Cl)c1	PostGolgi ctrl 50.1
Cc1cccc(C)c1OCCn1nc(C(=O)O)c2ccccc2c1=O	none
CCOC(=O)C1NC(=O)CC1c1ccccc1 (centres undefined)	none
Cn1cccc1/C=N/n1cnnc1	none
O=C(/C=C/c1cccnc1)c1ccc(NC(=O)c2cccc(Br)c2)cc1	PostGolgi ctrl 40
CCOc1ccc(C2C=C(c3ccc(C)cc3)Nc3nnnn32)cc1 (centres undefined)	Rev-RRE block 39.2
CC1CCN(Cc2cnc(Cl)s2)CC1	none
OC(COc1c(F)cc(Br)cc1F)CN1CCN(c2ccc(F)cc2)CC1 (centres undefined)	PostGolgi ctrl 47, PostGolgi yeast 33
CNC(=O)c1ccc(-n2nc(C)cc2-c2ccccc2)cc1	none
CCN1/C(=C/c2ccc3cccc(C)c3[n+]2CC)Sc2ccccc21	PostGolgi ctrl 98.3
